Results reported in ChEMBL document CHEMBL5370536, “Design, synthesis, and biological activity of dual monoamine oxidase A and heat shock protein 90 inhibitors, N-Methylpropargylamine-conjugated 4-isopropylresorcinol for glioblastoma” (Eur J Med Chem, 2023).
The source made the active and inactive calls. No cut-off for these calls is given here.

How the values were obtained:
[1] = target: T1, Amine oxidase [flavin-containing] A (Mus musculus, UniProt Q64133); test: Inhibition of MAO A in mouse GL26 cells preincubated for 20 mins followed by 14C-labeled 5-hydroxytryptamine addition and measured after 20 mins by scintillation counter analysis; type: cell-based
T1 sequence (Q64133 whole entry): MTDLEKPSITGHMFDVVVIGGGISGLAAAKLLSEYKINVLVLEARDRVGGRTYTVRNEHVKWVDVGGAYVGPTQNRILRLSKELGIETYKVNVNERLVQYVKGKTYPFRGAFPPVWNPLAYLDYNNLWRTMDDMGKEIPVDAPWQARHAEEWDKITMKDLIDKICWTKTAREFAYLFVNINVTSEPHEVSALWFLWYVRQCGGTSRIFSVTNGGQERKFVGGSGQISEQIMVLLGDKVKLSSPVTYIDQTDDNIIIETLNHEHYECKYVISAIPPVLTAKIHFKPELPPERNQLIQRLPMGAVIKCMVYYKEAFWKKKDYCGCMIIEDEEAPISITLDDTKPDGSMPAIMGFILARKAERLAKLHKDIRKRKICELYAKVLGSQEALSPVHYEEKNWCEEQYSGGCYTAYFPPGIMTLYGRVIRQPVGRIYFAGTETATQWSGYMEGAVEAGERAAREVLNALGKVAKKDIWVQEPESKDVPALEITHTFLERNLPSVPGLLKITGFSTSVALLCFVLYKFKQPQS

[2] = Antiproliferative activity against mouse GL26 cells assessed as inhibition of cell growth measured after 48 hrs by MTT assay; type: functional, cell-based; details: GL26, 48 h
In short: (§1)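 Cells plated at 5×10³ per well 24 h before compound and grown in DMEM with 10% FBS at 37°C, 5% CO₂. After 48 h exposure, the medium was replaced with 0.5 mg/mL MTT for 3 h. Formazan was dissolved in DMSO and read at 570 nm.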

[3] = target: Heat shock protein HSP 90-alpha (Homo sapiens, UniProt P07900); test: Inhibition of human recombinant HSP90alpha preincubated for 30 mins followed by FITC-GM addition and mesured after 3 hrs by fluorescence polarization assay
U-251 [4] = test: Antiproliferative activity against human Temozolomide-resistant U-251 cells assessed as inhibition of cell growth measured after 48 hrs by MTT assay; type: functional, cell-based; details: U-251, 48 h; in short: as §1
[5] = Antiproliferative activity against human U373 MG cells assessed as inhibition of cell growth measured after 72 hrs by CCK8 method; type: functional, cell-based, U-373MG ATCC
In short: (§2)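 Cell lines from ATCC or from patient surgical specimens (P1S, P3, P3R), kept in DMEM with 10% FBS and 1% penicillin/streptomycin at 37°C, 5% CO₂. P3R medium also held 50 μM TMZ. Cells were seeded at 2×10³/well 24 h before compound, then exposed 72 h.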

U-251 [6] = test: Downregulation of Akt phosphorylation expression at Ser 473 residues in human Temozolomide-resistant U-251 cells incubated for 24 hrs by Western blot analysis; type: functional, cell-based; details: dose 0.1-3 µM
RPMI-8226 = test: Growth inhibition of human RPMI-8226 cells incubated for 48 hrs by SRB assay; type: functional
In short: (§3)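 NCI-60 panel screen: cells seeded at 5000 to 40000 per well according to doubling time, 24 h before drug addition at various concentrations. A time-zero plate was TCA-fixed at drug addition. After 48 h drug exposure, growth was read by sulforhodamine B staining. Percent growth = [(Ti − Tz)/(C − Tz)] × 100, and GI50 is the concentration at which this equals 50.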

U-87 MG = test: Antiproliferative activity against human U-87 MG cells assessed as inhibition of cell growth measured after 72 hrs by CCK8 method; type: functional, cell-based, U-87MG ATCC; in short: as §2
HL-60 = test: Growth inhibition of human HL-60 cells incubated for 48 hrs by SRB assay; type: functional; in short: as §3
[7] = Antitumor activity against mouse GL26 cells xenografted in C57BL/6J mouse model assessed as tumor growth inhibition at 25 mg/kg, ip administered daily for 3 days followed by every 3 days for 14 days by caliper method relative to control; type: functional; details: GL26, 336 h, time 14 day, read-out: TGI
In short: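 Male C57BL/6J mice aged 8-9 weeks received 2 × 10⁵ GL26 cells subcutaneously in the lower back. From day 9 after implantation, once tumours were palpable, 25 mg/kg was given i.p. daily for 3 days and then every 3 days over 14 days. Caliper volume was length × width² ÷ 2. TGI% was taken relative to the mean tumour size of the vehicle group.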

NCI-H522 = test: Growth inhibition of human NCI-H522 cells incubated for 48 hrs by SRB assay; type: functional; in short: as §3
SNB-19 = test: Growth inhibition of human SNB-19 cells incubated for 48 hrs by SRB assay; type: functional; in short: as §3
SNB-75 = test: Growth inhibition of human SNB-75 cells incubated for 48 hrs by SRB assay; type: functional; in short: as §3
A549 = test: Growth inhibition of human A549 cells incubated for 48 hrs by SRB assay; type: functional; in short: as §3
SF-539 = test: Growth inhibition of human SF-539 cells incubated for 48 hrs by SRB assay; type: functional; in short: as §3
[8] = Antiproliferative activity against human patient-derived TMZ-resistant GBM cells with MGMT negative P3R cell assessed as inhibition of cell growth measured after 72 hrs by CCK8 method; type: functional, cell-based; in short: as §2
K562 = test: Growth inhibition of human K562 cells incubated for 48 hrs by SRB assay; type: functional; in short: as §3
U-251 [9] = test: Upregulation of HSP70 expression in human Temozolomide-resistant U-251 cells incubated for 24 hrs by Western blot analysis; type: functional, cell-based; details: dose 0.1-3 µM
GL26 [10] = test: Upregulation of HSP70 expression in mouse GL26 cells incubated for 24 hrs by Western blot analysis; type: functional, cell-based; details: dose 0.1-3 µM
SF-268 = test: Growth inhibition of human SF-268 cells incubated for 48 hrs by SRB assay; type: functional; in short: as §3
U-251 [11] = test: Growth inhibition of human U-251 cells incubated for 48 hrs by SRB assay; type: functional; in short: as §3
T98G = test: Antiproliferative activity against human T98G cells assessed as inhibition of cell growth measured after 72 hrs by CCK8 method; type: functional, cell-based; in short: as §2
SF-295 = test: Growth inhibition of human SF-295 cells incubated for 48 hrs by SRB assay; type: functional; in short: as §3
LN-229 = test: Antiproliferative activity against human LN-229 cells assessed as inhibition of cell growth measured after 72 hrs by CCK8 method; type: functional, cell-based; details: LN-229, 72 h; in short: as §2
[12] = Toxicity in C57BL/6J mouse assessed as change in body weight at 25 mg/kg, ip measured after 3 days; type: organism-based; details: in vivo, 72 h, time 3 day
In short: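 Male C57BL/6J mice, 8-9 weeks old, given 2 × 10⁵ GL26 cells subcutaneously in the lower back. From day 9, when tumor was visible, dosing was i.p. for 14 days with vehicle, clorgyline 10 mg/kg daily, or test compounds 25 mg/kg daily for the first 3 days then every 3 days. Tumor was measured by caliper, volume = length × width² ÷ 2, and TGI% was taken against the vehicle-group mean. Body weight was tracked.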

GL26 [13] = test: Downregulation of IFN-gamma induced PD-L1 expression in mouse GL26 cells incubated for 24 hrs by flow cytometry analysis; type: functional, cell-based
In short: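 GL26 cells at 3.6 × 10⁵ per well were treated at various concentrations with or without 10 ng/mL IFN-γ for 24 h. Cells were stained with goat anti-PD-L1 for 1 h in PBS/0.05% BSA, then FITC donkey anti-goat for 1 h, and read by flow cytometry. MFI was normalised to the secondary-antibody-only isotype control and expressed as an MFI ratio.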

HCT-116 [14] = test: Downregulation of PD-L1 expression in human HCT-116 cells; type: functional, cell-based
In short: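 HCT116 cells at 3 × 10⁵ per well were treated at various concentrations with or without 20 ng/mL IFN-γ for 48 h. Cells were stained with mouse anti-PD-L1 for 1 h in PBS/0.05% BSA, then FITC goat anti-mouse for 1 h. Surface FITC mean fluorescence intensity was measured by flow cytometry.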

[15] = Antiproliferative activity against human patient-derived P3 cell assessed as inhibition of cell growth measured after 72 hrs by CCK8 method; type: functional, cell-based; in short: as §2
HCT-116 [16] = test: Growth inhibition of human HCT-116 cells incubated for 48 hrs by SRB assay; type: functional; in short: as §3
GL26 [17] = test: Downregulation of Akt phosphorylation expression at Ser 473 residues in mouse GL26 cells incubated for 24 hrs by Western blot analysis; type: functional, cell-based; details: dose 0.1-3 µM
A 172 = test: Antiproliferative activity against human A-172 cells assessed as inhibition of cell growth measured after 72 hrs by CCK8 method; type: functional, cell-based; details: A 172, 72 h; in short: as §2
GL26 [18] = test: Downregulation of HER2 expression in mouse GL26 cells incubated for 24 hrs by Western blot analysis; type: functional, cell-based; details: dose 0.1-3 µM
U-251 [19] = test: Downregulation of HER2 expression in human Temozolomide-resistant U-251 cells incubated for 24 hrs by Western blot analysis; type: functional, cell-based; details: dose 0.1-3 µM
NCI-H460 = test: Growth inhibition of human NCI-H460 cells incubated for 48 hrs by SRB assay; type: functional; in short: as §3
[20] = Antiproliferative activity against human patient-derived, TMZ-resistant and concurrent chemo-radiotherapy (CCRT)-resistant P1S cell assessed as inhibition of cell growth measured after 72 hrs by CCK8 method; type: functional, cell-based; in short: as §2

## C#CCN(C)CCCOc1cc(N(CCC)C(=O)c2cc(C(C)C)c(O)cc2O)ccc1Cl
[1]
  IC50: 860 nM

## C#CCN(C)CCCOc1cccc(NC(=O)c2cc(C(C)C)c(O)cc2O)c1Cl
[1]
  IC50: 2360 nM

## C#CCN(C)CCCOc1ccc(N(CCC)C(=O)c2cc(C(C)C)c(O)cc2O)cc1Cl
[2]
  IC50: 8420 nM
[1]
  IC50: 3860 nM
[3]
  IC50: 170 nM
U-251 [4]
  IC50: > 10000 nM

## C#CCN(C)CCCOc1ccc(N(C)C(=O)c2cc(C(C)C)c(O)cc2O)cc1Cl
[5]
  IC50: 1460 nM
U-251 [6]
  Activity: Dose-Dependent Effect
RPMI-8226
  GI50: 380 nM
U-87 MG
  IC50: 350 nM
HL-60
  GI50: 40 nM
[7]
  inhibition in vivo at 25 mg/kg: 63.2%
NCI-H522
  GI50: 80 nM
SNB-19
  GI50: 440 nM
SNB-75
  GI50: 420 nM
A549
  GI50: 190 nM
SF-539
  GI50: 320 nM
[8]
  IC50: 2530 nM
[2]
  IC50: 730 nM
K562
  GI50: 70 nM
U-251 [9]
  Activity: Dose-Dependent Effect
[1]
  IC50: 1770 nM
GL26 [10]
  Activity: Dose-Dependent Effect
SF-268
  GI50: 520 nM
U-251 [11]
  GI50: 320 nM
T98G
  IC50: 460 nM
[3]
  IC50: 19 nM
SF-295
  GI50: 290 nM
LN-229
  IC50: 400 nM
[12]
  Activity: Toxic
GL26 [13]
  Activity: Dose-Dependent Effect
HCT-116 [14]
  Activity: Active
[15]
  IC50: 2730 nM
HCT-116 [16]
  GI50: 80 nM
GL26 [17]
  Activity: Dose-Dependent Effect
A 172
  IC50: 3310 nM
GL26 [18]
  Activity: Dose-Dependent Effect
U-251 [19]
  Activity: Dose-Dependent Effect
NCI-H460
  GI50: 40 nM
U-251 [4]
  IC50: 840 nM
[20]
  IC50: 860 nM

## C#CCN(C)CCCOc1cccc(N(CC)C(=O)c2cc(C(C)C)c(O)cc2O)c1Cl
[1]
  IC50: 2270 nM

## C#CCN(C)CCCOc1cccc(N(C)C(=O)c2cc(C(C)C)c(O)cc2O)c1Cl
[1]
  IC50: > 10000 nM

## C#CCN(C)CCCOc1ccc(NC(=O)c2cc(C(C)C)c(O)cc2O)cc1Cl
[2]
  IC50: > 10000 nM
[1]
  IC50: 110 nM
[3]
  IC50: > 10000 nM
U-251 [4]
  IC50: > 10000 nM
